Laboratory results published in ChEMBL document CHEMBL4014346, “Lead Optimization Generates CYP11B1 Inhibitors of Pyridylmethyl Isoxazole Type with Improved Pharmacological Profile for the Treatment of Cushing's Disease” (J Med Chem, 2017).

Legend:
[1] = molecular target: T1, Cytochrome P450 11B2, mitochondrial (Homo sapiens, UniProt P19099); assay: Inhibition of human CYP11B2 expressed in hamster V79MZ cells using [1,2-3H]-11-deoxycorticosterone as substrate after 6 hrs by HPLC analysis; type: ADME, cell-based
T1 sequence (P19099 whole entry): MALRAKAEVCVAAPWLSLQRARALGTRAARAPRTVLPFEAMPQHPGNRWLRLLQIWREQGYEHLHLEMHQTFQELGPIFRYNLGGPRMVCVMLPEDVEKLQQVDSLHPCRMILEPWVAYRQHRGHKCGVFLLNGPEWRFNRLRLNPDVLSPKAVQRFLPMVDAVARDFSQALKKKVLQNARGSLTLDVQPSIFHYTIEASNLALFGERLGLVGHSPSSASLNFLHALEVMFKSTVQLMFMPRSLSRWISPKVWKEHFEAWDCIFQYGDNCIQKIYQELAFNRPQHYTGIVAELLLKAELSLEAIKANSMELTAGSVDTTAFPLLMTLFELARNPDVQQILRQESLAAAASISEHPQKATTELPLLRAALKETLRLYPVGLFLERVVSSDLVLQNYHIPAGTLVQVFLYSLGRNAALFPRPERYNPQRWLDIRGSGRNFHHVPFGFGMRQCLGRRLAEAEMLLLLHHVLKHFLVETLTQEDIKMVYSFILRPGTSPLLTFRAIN
Outline: (§1)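 V79MZ cells expressing recombinant human CYP11B1 or CYP11B2, or rat CYP11B1, incubated with [1,2-³H]-11-deoxycorticosterone (100 nM) and inhibitor over a range of concentrations; ketoconazole as reference.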

[2] = Cytotoxicity against HEK293 cells assessed as reduction in cell viability after 66 hrs by MTT assay; type: cell-based; details: human
Outline: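 HEK293 cells seeded at 2x10⁵ per well; 4 h later, compound added at 100–6.25 µM in quadruplicate in 1% DMSO. MTT read-out at 570 nm after 66 h against vehicle control; IC20 derived by curve fitting.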

[3] = molecular target: T2, Cytochrome P450 11B1, mitochondrial (Rattus norvegicus, UniProt P15393); assay: Inhibition of rat CYP11B1 expressed in hamster V79MZ cells using [1,2-3H]-11-deoxycorticosterone as substrate after 6 hrs by HPLC analysis; type: cell-based; outline: as §1
T2 sequence (P15393 whole entry): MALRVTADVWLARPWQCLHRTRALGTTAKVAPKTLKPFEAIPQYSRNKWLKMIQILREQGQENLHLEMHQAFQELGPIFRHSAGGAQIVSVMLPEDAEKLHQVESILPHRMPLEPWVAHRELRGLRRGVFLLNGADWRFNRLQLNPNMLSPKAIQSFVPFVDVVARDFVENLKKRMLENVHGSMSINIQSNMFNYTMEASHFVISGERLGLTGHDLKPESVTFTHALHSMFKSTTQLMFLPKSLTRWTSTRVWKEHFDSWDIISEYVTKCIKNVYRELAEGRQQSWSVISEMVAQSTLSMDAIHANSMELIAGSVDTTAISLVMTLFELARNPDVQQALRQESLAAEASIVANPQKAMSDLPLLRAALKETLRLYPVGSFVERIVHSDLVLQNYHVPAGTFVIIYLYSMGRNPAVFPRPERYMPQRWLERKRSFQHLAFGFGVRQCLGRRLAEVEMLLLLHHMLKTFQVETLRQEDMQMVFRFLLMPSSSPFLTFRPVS

Salmonella typhimurium = assay: Mutagenicity in Salmonella typhimurium TA98 up to 100 uM in presence of rat liver S9 fraction by Ames 2 assay; type: toxicity; details: salmonella enterica subsp. enterica serovar typhimurium
Outline: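 AMES II kit with Salmonella typhimurium TA98 and TA7001–TA7006, run with or without rat liver S9 fraction according to the kit instructions.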

CYP19A1 = molecular target: T3, CYP19A1 (Homo sapiens, UniProt P11511); assay: Inhibition of human placental microsomal CYP19A1 at 2 uM using [1beta-3H]-androstenedione as substrate after 20 mins in presence of NADPH by scintillation spectrometric method relative to control; type: ADME; details: placental microsomes, probe [1beta-3H]-androstenedione
T3 sequence (P11511 whole entry): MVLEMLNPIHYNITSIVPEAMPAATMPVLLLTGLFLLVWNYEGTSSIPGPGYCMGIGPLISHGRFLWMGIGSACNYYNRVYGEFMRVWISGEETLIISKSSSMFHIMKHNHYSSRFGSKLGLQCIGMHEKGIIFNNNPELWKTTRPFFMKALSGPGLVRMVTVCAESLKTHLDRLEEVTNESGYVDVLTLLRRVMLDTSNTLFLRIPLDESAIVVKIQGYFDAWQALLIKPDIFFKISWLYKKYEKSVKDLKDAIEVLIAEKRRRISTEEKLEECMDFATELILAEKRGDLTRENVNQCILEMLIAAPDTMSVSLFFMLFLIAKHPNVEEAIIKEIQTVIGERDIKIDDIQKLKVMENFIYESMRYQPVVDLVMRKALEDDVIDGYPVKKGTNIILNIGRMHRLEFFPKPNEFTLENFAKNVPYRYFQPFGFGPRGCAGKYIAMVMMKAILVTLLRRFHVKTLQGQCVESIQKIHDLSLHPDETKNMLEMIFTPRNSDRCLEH
Outline: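 Human placental microsomal CYP19A1; [1β-³H]androstenedione (500 nM) as substrate; test compounds at 2 µM; fadrozole and aminoglutethimide as references.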

[4] = molecular target: T4, Cytochrome P450 11B1, mitochondrial (Homo sapiens, UniProt P15538); assay: Inhibition of human CYP11B1 expressed in hamster V79MZ cells using [1,2-3H]-11-deoxycorticosterone as substrate after 6 hrs by HPLC analysis; type: cell-based; outline: as §1
T4 sequence (P15538 whole entry): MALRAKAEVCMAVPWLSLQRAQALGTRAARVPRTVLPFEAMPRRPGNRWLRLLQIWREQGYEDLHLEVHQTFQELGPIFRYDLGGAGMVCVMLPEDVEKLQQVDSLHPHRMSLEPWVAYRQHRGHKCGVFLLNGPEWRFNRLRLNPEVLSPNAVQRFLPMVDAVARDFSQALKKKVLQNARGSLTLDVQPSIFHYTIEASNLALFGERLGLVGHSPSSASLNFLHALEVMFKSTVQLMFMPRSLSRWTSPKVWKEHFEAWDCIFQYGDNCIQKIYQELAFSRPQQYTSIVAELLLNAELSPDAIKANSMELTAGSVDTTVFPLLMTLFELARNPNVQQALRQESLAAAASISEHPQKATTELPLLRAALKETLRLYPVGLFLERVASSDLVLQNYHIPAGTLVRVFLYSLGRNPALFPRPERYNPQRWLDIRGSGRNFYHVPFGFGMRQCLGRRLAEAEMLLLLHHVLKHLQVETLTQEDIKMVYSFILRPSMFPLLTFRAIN

CYP3A4 = CYP3A4 (Homo sapiens, UniProt P08684); assay: Inhibition of recombinant human CYP3A4 expressed in baculovirus infected insect cell microsomes at 1 uM relative to control; type: ADME
Sequence of CYP3A4 (P08684 whole entry): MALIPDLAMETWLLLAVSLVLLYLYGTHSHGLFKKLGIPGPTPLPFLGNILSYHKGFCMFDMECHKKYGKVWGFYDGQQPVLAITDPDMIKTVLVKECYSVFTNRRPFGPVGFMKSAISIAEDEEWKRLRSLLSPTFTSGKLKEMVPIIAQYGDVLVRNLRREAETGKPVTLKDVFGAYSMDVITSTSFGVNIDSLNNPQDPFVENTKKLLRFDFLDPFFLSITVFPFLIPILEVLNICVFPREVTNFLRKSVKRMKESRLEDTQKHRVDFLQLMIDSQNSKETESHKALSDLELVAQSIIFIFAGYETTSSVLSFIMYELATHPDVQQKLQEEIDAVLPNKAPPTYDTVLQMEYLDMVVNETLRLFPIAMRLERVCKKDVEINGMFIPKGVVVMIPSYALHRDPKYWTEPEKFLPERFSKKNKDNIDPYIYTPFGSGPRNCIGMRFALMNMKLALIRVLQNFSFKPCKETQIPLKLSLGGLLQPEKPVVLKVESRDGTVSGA
Outline: (§2)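 Recombinant human CYP1A2, 2B6, 2C9, 2C19, 2D6 and 3A4 in baculovirus-infected insect-cell microsomes, assayed per kit instructions; test compound at 1 µM, percent inhibition.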

CYP2D6 = CYP2D6 (Homo sapiens, UniProt P10635); assay: Inhibition of recombinant human CYP2D6 expressed in baculovirus infected insect cell microsomes at 1 uM relative to control; type: ADME; outline: as §2
Sequence of CYP2D6 (P10635 whole entry): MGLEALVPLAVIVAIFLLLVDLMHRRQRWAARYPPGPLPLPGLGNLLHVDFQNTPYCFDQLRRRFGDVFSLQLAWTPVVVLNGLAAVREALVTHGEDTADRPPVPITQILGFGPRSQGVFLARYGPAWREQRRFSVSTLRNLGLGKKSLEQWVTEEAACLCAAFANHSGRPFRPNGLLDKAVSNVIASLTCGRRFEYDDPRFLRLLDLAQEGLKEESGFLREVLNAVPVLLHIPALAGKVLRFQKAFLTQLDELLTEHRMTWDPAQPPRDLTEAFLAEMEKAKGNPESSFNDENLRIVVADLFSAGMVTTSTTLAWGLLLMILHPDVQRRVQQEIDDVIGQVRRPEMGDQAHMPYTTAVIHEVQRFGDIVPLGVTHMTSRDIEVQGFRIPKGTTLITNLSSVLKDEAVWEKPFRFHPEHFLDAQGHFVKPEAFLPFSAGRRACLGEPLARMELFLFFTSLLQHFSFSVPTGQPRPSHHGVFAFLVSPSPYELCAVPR

| Compound | IC50 [1] | IC20 at 66 h [2] | IC50 [3] | Activity (Salmonella typhimurium) | inhibition at 20 min, 2 µM (CYP19A1) | IC50 [4] | inhibition at 1 µM (CYP3A4) | inhibition at 1 µM (CYP2D6) |
| --- | --- | --- | --- | --- | --- | --- | --- | --- |
| Cc1cncc(Cc2cc(-c3ccccc3)no2)c1 | 82 nM | 28 µM | 4000 nM | Non-Toxic | ≤ 9% | 5 nM | 61% | 0% |
| COc1cncc(Cc2cc(-c3ccccc3)no2)c1 | 27 nM | 42 µM | 1800 nM | Non-Toxic | ≤ 9% | 2 nM | 33% | 8% |
